Source: ChEMBL document CHEMBL2407080, “Synthesis and antifungal activities of cyclic octa-lipopeptide burkholdine analogues” (2013)
Converted amounts (≈) assume the structure as drawn.

What was measured:
Format in all cases: functional
Aspergillus oryzae = assay: Antifungal activity against Aspergillus oryzae 1-Murasaki-1 after 24 hrs by two-fold serial dilution method; conditions: 1-Murasaki-1, 24 h
How it was run: (§1)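 Broth twofold serial dilution MIC. Organisms were pre-grown 2 days in YPD broth, and the assay was run in YPD. Compound started at […] in medium with 0.1% DMSO, then serially diluted twofold. Each well was inoculated with about 5.0 × 10³ cells and incubated 24 h at 30 °C. MIC is the lowest concentration with no visible growth.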

[1] = Antifungal activity against Candida viswanathii NBRC10321 after 24 hrs by two-fold serial dilution method; how it was run: as §1
Saccharomyces cerevisiae = assay: Antifungal activity against Saccharomyces cerevisiae X2180-1A after 24 hrs by two-fold serial dilution method; how it was run: as §1

MIC (Aspergillus oryzae) [µg/mL] | MIC [1] [µg/mL] | MIC (Saccharomyces cerevisiae) [µg/mL] | SMILES
100 (≈ 98.1 µM) | > 800 | 50 (≈ 49.1 µM) | CCCCCCCCCCCCNC(=O)[C@H]1CC(=O)N[C@@H](CO)C(=O)N[C@H](Cc2ccc(O)cc2)C(=O)N[C@H](CC(N)=O)C(=O)NCC(=O)N[C@@H](CC(N)=O)C(=O)N[C@@H](CO)C(=O)N[C@@H](CC(N)=O)C(=O)N1
800 (≈ 990 µM) | > 800 | 800 (≈ 990 µM) | NC(=O)C[C@@H]1NC(=O)CNC(=O)[C@@H](CC(N)=O)NC(=O)[C@@H](Cc2ccc(O)cc2)NC(=O)[C@@H](CO)NC(=O)CCNC(=O)[C@H](CC(N)=O)NC(=O)[C@H](CO)NC1=O
– | – | 0.8 (≈ 0.866 µM) | C[C@@H]1[C@H](O)[C@@H](C)/C=C/C=C/C=C/C=C/C=C/C=C/C=C/[C@H](O[C@@H]2O[C@H](C)[C@@H](O)[C@H](N)[C@@H]2O)C[C@@H]2O[C@](O)(C[C@@H](O)C[C@@H](O)[C@H](O)CC[C@@H](O)C[C@@H](O)CC(=O)O[C@H]1C)C[C@H](O)[C@H]2C(=O)O [AMPHOTERICIN B]
100 (≈ 98.1 µM) | 400 (≈ 392 µM) | 50 (≈ 49.1 µM) | CCCCCCCCCCCCNC(=O)[C@@H]1CC(=O)N[C@H](CO)C(=O)N[C@@H](Cc2ccc(O)cc2)C(=O)N[C@H](CC(N)=O)C(=O)NCC(=O)N[C@@H](CC(N)=O)C(=O)N[C@@H](CO)C(=O)N[C@@H](CC(N)=O)C(=O)N1
400 (≈ 392 µM) | > 800 | 400 (≈ 392 µM) | CCCCCCCCCCCCNC(=O)[C@H]1CC(=O)N[C@H](CO)C(=O)N[C@@H](Cc2ccc(O)cc2)C(=O)N[C@H](CC(N)=O)C(=O)NCC(=O)N[C@@H](CC(N)=O)C(=O)N[C@@H](CO)C(=O)N[C@@H](CC(N)=O)C(=O)N1
> 800 | > 800 | 200 (≈ 196 µM) | CCCCCCCCCCCCNC(=O)[C@H]1CC(=O)N[C@@H](CO)C(=O)N[C@@H](Cc2ccc(O)cc2)C(=O)N[C@@H](CC(N)=O)C(=O)NCC(=O)N[C@@H](CC(N)=O)C(=O)N[C@@H](CO)C(=O)N[C@@H](CC(N)=O)C(=O)N1
400 (≈ 392 µM) | 800 (≈ 785 µM) | > 800 | CCCCCCCCCCCCNC(=O)[C@@H]1CC(=O)N[C@@H](CO)C(=O)N[C@H](Cc2ccc(O)cc2)C(=O)N[C@@H](CC(N)=O)C(=O)NCC(=O)N[C@@H](CC(N)=O)C(=O)N[C@@H](CO)C(=O)N[C@@H](CC(N)=O)C(=O)N1
– | – | 1.6 (≈ 1.46 µM) | CCCCCCCCCCC[C@H](O)[C@H](O)[C@H](O)C[C@H]1CC(=O)N[C@@H](CO)C(=O)N[C@H]([C@H](O)c2ccc(O)cc2)C(=O)N[C@H](CC(N)=O)C(=O)NCC(=O)N[C@@H](CC(N)=O)C(=O)N[C@@H](CO)C(=O)N[C@@H]([C@H](O)C(N)=O)C(=O)N1
> 800 | > 800 | 400 (≈ 392 µM) | CCCCCCCCCCCCNC(=O)[C@H]1CC(=O)N[C@H](CO)C(=O)N[C@@H](Cc2ccc(O)cc2)C(=O)N[C@@H](CC(N)=O)C(=O)NCC(=O)N[C@@H](CC(N)=O)C(=O)N[C@@H](CO)C(=O)N[C@@H](CC(N)=O)C(=O)N1
50 (≈ 49.1 µM) | 800 (≈ 785 µM) | 25 (≈ 24.5 µM) | CCCCCCCCCCCCNC(=O)[C@@H]1CC(=O)N[C@H](CO)C(=O)N[C@H](Cc2ccc(O)cc2)C(=O)N[C@H](CC(N)=O)C(=O)NCC(=O)N[C@@H](CC(N)=O)C(=O)N[C@@H](CO)C(=O)N[C@@H](CC(N)=O)C(=O)N1
> 800 | > 800 | 800 (≈ 785 µM) | CCCCCCCCCCCCNC(=O)[C@H]1CC(=O)N[C@@H](CO)C(=O)N[C@H](Cc2ccc(O)cc2)C(=O)N[C@@H](CC(N)=O)C(=O)NCC(=O)N[C@@H](CC(N)=O)C(=O)N[C@@H](CO)C(=O)N[C@@H](CC(N)=O)C(=O)N1
800 (≈ 785 µM) | > 800 | 800 (≈ 785 µM) | CCCCCCCCCCCCNC(=O)[C@H]1CC(=O)N[C@@H](CO)C(=O)N[C@@H](Cc2ccc(O)cc2)C(=O)N[C@H](CC(N)=O)C(=O)NCC(=O)N[C@@H](CC(N)=O)C(=O)N[C@@H](CO)C(=O)N[C@@H](CC(N)=O)C(=O)N1
800 (≈ 785 µM) | > 800 | > 800 | CCCCCCCCCCCCNC(=O)[C@@H]1CC(=O)N[C@H](CO)C(=O)N[C@H](Cc2ccc(O)cc2)C(=O)N[C@@H](CC(N)=O)C(=O)NCC(=O)N[C@@H](CC(N)=O)C(=O)N[C@@H](CO)C(=O)N[C@@H](CC(N)=O)C(=O)N1
> 800 | > 800 | 800 (≈ 990 µM) | NC(=O)C[C@@H]1NC(=O)CNC(=O)[C@@H](CC(N)=O)NC(=O)[C@H](Cc2ccc(O)cc2)NC(=O)[C@@H](CO)NC(=O)CCNC(=O)[C@H](CC(N)=O)NC(=O)[C@H](CO)NC1=O
> 800 | > 800 | 400 (≈ 392 µM) | CCCCCCCCCCCCNC(=O)[C@@H]1CC(=O)N[C@H](CO)C(=O)N[C@@H](Cc2ccc(O)cc2)C(=O)N[C@@H](CC(N)=O)C(=O)NCC(=O)N[C@@H](CC(N)=O)C(=O)N[C@@H](CO)C(=O)N[C@@H](CC(N)=O)C(=O)N1
800 (≈ 785 µM) | > 800 | 800 (≈ 785 µM) | CCCCCCCCCCCCNC(=O)[C@H]1CC(=O)N[C@H](CO)C(=O)N[C@H](Cc2ccc(O)cc2)C(=O)N[C@@H](CC(N)=O)C(=O)NCC(=O)N[C@@H](CC(N)=O)C(=O)N[C@@H](CO)C(=O)N[C@@H](CC(N)=O)C(=O)N1
800 (≈ 785 µM) | > 800 | 400 (≈ 392 µM) | CCCCCCCCCCCCNC(=O)[C@H]1CC(=O)N[C@H](CO)C(=O)N[C@H](Cc2ccc(O)cc2)C(=O)N[C@H](CC(N)=O)C(=O)NCC(=O)N[C@@H](CC(N)=O)C(=O)N[C@@H](CO)C(=O)N[C@@H](CC(N)=O)C(=O)N1
400 (≈ 392 µM) | 800 (≈ 785 µM) | > 800 | CCCCCCCCCCCCNC(=O)[C@@H]1CC(=O)N[C@@H](CO)C(=O)N[C@@H](Cc2ccc(O)cc2)C(=O)N[C@H](CC(N)=O)C(=O)NCC(=O)N[C@@H](CC(N)=O)C(=O)N[C@@H](CO)C(=O)N[C@@H](CC(N)=O)C(=O)N1
> 800 | 800 (≈ 990 µM) | > 800 | NC(=O)C[C@@H]1NC(=O)CNC(=O)[C@H](CC(N)=O)NC(=O)[C@H](Cc2ccc(O)cc2)NC(=O)[C@H](CO)NC(=O)CCNC(=O)[C@H](CC(N)=O)NC(=O)[C@H](CO)NC1=O
400 (≈ 392 µM) | > 800 | 800 (≈ 785 µM) | CCCCCCCCCCCCNC(=O)[C@@H]1CC(=O)N[C@@H](CO)C(=O)N[C@H](Cc2ccc(O)cc2)C(=O)N[C@H](CC(N)=O)C(=O)NCC(=O)N[C@@H](CC(N)=O)C(=O)N[C@@H](CO)C(=O)N[C@@H](CC(N)=O)C(=O)N1
200 (≈ 196 µM) | > 800 | 800 (≈ 785 µM) | CCCCCCCCCCCCNC(=O)[C@@H]1CC(=O)N[C@@H](CO)C(=O)N[C@@H](Cc2ccc(O)cc2)C(=O)N[C@@H](CC(N)=O)C(=O)NCC(=O)N[C@@H](CC(N)=O)C(=O)N[C@@H](CO)C(=O)N[C@@H](CC(N)=O)C(=O)N1
